Only some compounds are listed: those with a hit (about 2.2% of all), similar ones and a draw of the others.
HTRA1 inhibitor: HTRA1 serine protease inhibitors, primary screen, biochemical, fluorescence polarization, HTS | Q92743 | 340,000 compounds, 0.5% hits | inhibition, % at 5.96 µM | recombinant HTRA1, FP-rhodamine activity-based probe | AID 504803, 2011; in the data active means inhibition above about 36%;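 further: 0% = enzyme with DMSO and 100% = wells lacking enzyme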
Target sequence (Q92743 whole entry, looked up): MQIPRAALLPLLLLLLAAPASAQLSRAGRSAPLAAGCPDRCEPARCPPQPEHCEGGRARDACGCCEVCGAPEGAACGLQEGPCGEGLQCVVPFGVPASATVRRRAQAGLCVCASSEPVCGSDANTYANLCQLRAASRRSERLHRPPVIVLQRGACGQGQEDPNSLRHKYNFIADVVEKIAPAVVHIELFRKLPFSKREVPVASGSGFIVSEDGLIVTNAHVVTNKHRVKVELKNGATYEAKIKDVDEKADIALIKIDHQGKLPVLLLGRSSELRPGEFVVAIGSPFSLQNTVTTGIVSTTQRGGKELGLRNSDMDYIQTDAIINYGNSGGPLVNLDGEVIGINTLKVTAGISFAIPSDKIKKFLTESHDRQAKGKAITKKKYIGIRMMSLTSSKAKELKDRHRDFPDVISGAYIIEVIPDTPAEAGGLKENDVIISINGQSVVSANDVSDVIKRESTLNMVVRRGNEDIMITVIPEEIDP
TCR CD3 inh: inhibitors of human TCR-CD3 interaction, primary screen, biochemical, fluorescence, TAMRA-labeled TCR probe. inhibition, % at 9.4 µM. 360,000 compounds, 0.37% hits. AID 651800, 2012; in the data active means inhibition above about 19%;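 further: recombinant mutant TCR 2C K166C tagged with TAMRA read by polarization; 0% = receptor in buffer alone and 100% = receptor with positive control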
SIAE inh: human SIAE inhibitors, primary screen, biochemical, fluorescence polarization, FP-Rh probe, 1536-well HTS; Sialate O-acetylesterase (Homo sapiens), Q9HAT2; SIAE FP-Rh probe binding; 370,000 compounds, 0.69% hits; inhibition, % at 9.66 µM;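 active means inhibition above a cutoff: mean of compounds within the control limits plus 3 SD of those, cut at about 17% in these data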;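 further: 0% = plate median of compound wells and 100% = probe without SIAE protein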
TDP2 inh: human TDP2 enzyme inhibitors, primary screen, biochemical, epi absorbance, recombinant enzyme | 370,000 compounds, 0.34% hits | T5PNP hydrolysis, p-nitrophenol absorbance 415 nm | Tyrosyl-DNA phosphodiesterase 2 (Homo sapiens), O95551 | inhibition, % at 12.8 µM | AID 720702, 2013;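 active means inhibition above the mean of all tested compounds plus 3 SD, set per campaign, cut at about 25% in these data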;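 further: 0% = DMSO with enzyme and 100% = buffer with substrate but no TDP2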
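Test system: human TDP2 enzyme; Input: 120 nM TDP2 per well; Buffer or medium: Mg2+-containing Tris-HCl buffer, pH 7.5; Reagent: 5 mM T5PNP; Dosing: 12.8 µM single point, 1% DMSO; Incubation: reaction 2 h, 37 °C; Detection: p-Nitrophenol epi absorbance; Read-out: % inhibition relative to enzyme-containing and enzyme-free wells; Replicates: single well per compound.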
mABHD4 FP: ABHD4 inhibitors, primary screen, biochemical, fluorescence polarization, mouse; (Lyso)-N-acylphosphatidylethanolamine lipase (Mus musculus), Q8VD66; inhibition, % at 8.92 µM; AID 720543, 2013; 370,000 compounds, 0.54% hits; purified mABHD4, FP-Rh probe fluorescence polarization;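 active means inhibition exceeding the mean over every tested compound plus 3 SD, cut at about 30% in these data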;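 further: 0% = plate median of compound wells and 100% = S159A mutant with DMSO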
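Material: mouse ABHD4 enzyme, wild type; Benchmarks: S159A mutant high control, sample median low control; Buffer or medium: HEPES pH 7.0, NaCl, Pluronic buffer; Signal: fluorescence polarization; Read-out: percent inhibition of probe binding, normalized to plate controls; Timing: pre-incubation 45 min, probe exposure 60 min, at 25 °C; Dosing: 8.92 µM, single dose.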
LEDGF integ inh: blockers of LEDGF/p75-dependent integrase strand transfer – biochemical, TR-FRET, high throughput, primary screen. 370,000 compounds, 0.64% hits. inhibition, % at 3.7 µM. TR-FRET IN-LEDGF/p75 DNA integration, Eu/Cy5. HIV-1 integrase (with human LEDGF/p75);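 active means inhibition above the screen-wide mean plus 3 SD, cut at about 13% in these data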;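 further: signal is the Cy5 over europium emission ratio at 671 and 618 nm; 0% = plate median of compound wells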
* = called active by the depositor; ! = not confirmed by another sample.

For Cc1cccc(C2C3=C(Nc4[nH]n(-c5ccccc5)c(=O)c42)c2ccccc2C3=O)c1 (configuration not stated) the results were HTRA1 inhibitor 32, TCR CD3 inh 4, SIAE inh 20*, TDP2 inh -11, mABHD4 FP 43* and LEDGF integ inh 3.
For CCC(CC)C(=O)Nc1cccc(C(=O)Nc2ccc(S(=O)(=O)Nc3ccc(C)cc3)cc2)c1 the results were HTRA1 inhibitor -131, TCR CD3 inh 24*, SIAE inh -166, TDP2 inh -9, mABHD4 FP -138 and LEDGF integ inh -3.
Screening C[C@@H]1CN([C@@H](C)CO)C(=O)CCCn2cc(nn2)CO[C@H]1CN(C)C(=O)c1ccncc1 returned TCR CD3 inh 1, SIAE inh 3, TDP2 inh 12, mABHD4 FP -1 and LEDGF integ inh -1.
CC(C)(C)[C@@H]1/C(=C/C2CC2)N2C(=O)C[C@@H](c3ccccc3)N=C2N1Cc1ccc2c(c1)OCO2 was read as SIAE inh 4, TDP2 inh -2, mABHD4 FP -6 and LEDGF integ inh 0.
`Cc1ccc(CN(Cc2cc3cc4c(cc3[nH]c2=O)OCCO4)Cc2nnnn2Cc2ccco2)cc1` gave HTRA1 inhibitor 1, TCR CD3 inh 3, SIAE inh 6, TDP2 inh -10, mABHD4 FP 7 and LEDGF integ inh 17*.
For N#CCC[C@H]1CC[C@]2(CCCN(c3ccccc3)C2)O1 the results were SIAE inh 5, TDP2 inh -1, mABHD4 FP 0 and LEDGF integ inh 2.
Screening CN(C)S(=O)(=O)c1cccc(-c2nnc(SCCNCCO)n2-c2ccc(F)cc2)c1 returned HTRA1 inhibitor -10, TCR CD3 inh -2, SIAE inh 12, TDP2 inh 0, mABHD4 FP 31* and LEDGF integ inh -6.
`O=C(N/N=C/c1ccc(OC(=O)c2ccccc2Cl)cc1)c1cc(O)cc(O)c1` gave HTRA1 inhibitor -14, TCR CD3 inh 18, SIAE inh -44, TDP2 inh 13, mABHD4 FP -22 and LEDGF integ inh 17*.
`COc1ccc(S(=O)(=O)Nc2cc(Sc3ncn[nH]3)c(O)c3ccccc23)cc1` gave TCR CD3 inh 10, SIAE inh 8, TDP2 inh 65*, mABHD4 FP 28 and LEDGF integ inh 45*.
`CC(C)(C)c1ccc(-c2nnc(SCC(=O)Nc3ccccc3-c3ccccc3)n2Cc2ccco2)cc1` gave SIAE inh -4, TDP2 inh -15, mABHD4 FP -8 and LEDGF integ inh -2.
CN(C)c1ccc(-c2[nH][nH]c(=O)c2NC(=O)c2ccccn2)cc1 was read as TCR CD3 inh 0, SIAE inh 6, TDP2 inh 87*, mABHD4 FP 10 and LEDGF integ inh 11.
For CC(=O)c1cccc(OCC(=O)N(C)CC(=O)NCc2ccco2)c1 the results were HTRA1 inhibitor 7, TCR CD3 inh 15, SIAE inh 4, TDP2 inh -7, mABHD4 FP 12 and LEDGF integ inh 30*.
O=C(Nc1ccnn1C1CCN(C(=O)c2ccccc2C(F)(F)F)CC1)C1CC1 was read as HTRA1 inhibitor 2, TCR CD3 inh -11, SIAE inh -5, TDP2 inh -2, mABHD4 FP 1 and LEDGF integ inh 14*.
CN1CCN(C(c2ccc(C(F)(F)F)cc2)c2cc(Cl)c3cccnc3c2O)CC1 (configuration not stated) was read as TCR CD3 inh -2, SIAE inh 7, TDP2 inh 6, mABHD4 FP -7 and LEDGF integ inh 4.
`COCCCn1c(=N)c(C(=O)NCc2ccc3c(c2)OCO3)cc2c(=O)n3cccc(C)c3nc21` gave HTRA1 inhibitor 3, TCR CD3 inh 3, SIAE inh 2, TDP2 inh 0, mABHD4 FP 8 and LEDGF integ inh 0.
For Cc1ccc(-n2c(Cc3cccn3C)nnc2SCC(=O)Nc2ccc3c(c2)OCO3)cc1 the results were HTRA1 inhibitor -6, TCR CD3 inh -4, SIAE inh 0, TDP2 inh -8, mABHD4 FP 10 and LEDGF integ inh 4.
Nc1cc(C(=O)O)c(N)c2c1C(=O)c1ccccc1C2=O was read as HTRA1 inhibitor 82*.
For CCOC(=O)c1ccc(-n2[nH]c(-c3ccccc3)cc2=O)cc1 the results were HTRA1 inhibitor -11, TCR CD3 inh 0, SIAE inh 8, TDP2 inh 35*, mABHD4 FP 1 and LEDGF integ inh 6.
`CCOC(=O)c1c(C)[nH]c(C=Nc2ccc(OC)cc2)c1O` gave HTRA1 inhibitor 4, TCR CD3 inh 6, SIAE inh -1, TDP2 inh 8, mABHD4 FP 8 and LEDGF integ inh 9.
C=C(C)C(=O)Nc1cccc(C2=NOC3(C2)C[C@@H](C(N)=O)N(C(=O)CCCCC)C3)c1 (some centres not stated) was read as HTRA1 inhibitor -7, TCR CD3 inh -6, SIAE inh 1, TDP2 inh 10, mABHD4 FP 7 and LEDGF integ inh 41*.
Screening Oc1c(CN2CCc3ccccc3C2)cc(Cl)c2cccnc12 returned HTRA1 inhibitor 69*.
CC1CCN(Cc2nnnn2CCCC(=O)NC(c2ccccn2)C(F)(F)F)CC1 (configuration not stated) was read as HTRA1 inhibitor 6, TCR CD3 inh -2, SIAE inh -2, TDP2 inh 9, mABHD4 FP 1 and LEDGF integ inh 28*.
C[C@@H]1CN([C@@H](C)CO)C(=O)CCCn2cc(nn2)CO[C@H]1CN(C)C(=O)Nc1ccccc1 was read as TCR CD3 inh -3, SIAE inh 6, TDP2 inh 0, mABHD4 FP 0 and LEDGF integ inh -3.
OCCN(CCO)c1ccc2ccccc2c1 was read as HTRA1 inhibitor 6, TCR CD3 inh 0, SIAE inh 3, TDP2 inh -4, mABHD4 FP -1 and LEDGF integ inh 1.
COc1ccc(NC(=O)CN(C)C(=O)c2ccc(S(=O)(=O)N3CCOCC3)cc2)cc1 was read as HTRA1 inhibitor 1, TCR CD3 inh 6, SIAE inh 1, TDP2 inh 3, mABHD4 FP 4 and LEDGF integ inh -2.

Bioassay records from PubChem BioAssay.
